# System: MDA-MB-231
# Assay: Growth inhibition of human MDA-MB-231 cells at 10 uM after 48 hrs by SRB assay
# Format: functional
# Settings: MDA-MB-231, 48 h, read-out: GI
# Procedure, shortened: (§1)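 NCI-60 primary one-dose screen run at the US NCI, with human tumour lines from nine cancer types. Compound added once at 10^-5 M, followed by 48 h incubation. End point was sulforhodamine B protein staining read spectrophotometrically. Result given as percent growth of treated cells against untreated controls, reported as % growth inhibition.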
row,SMILES,inhibition of growth at 10 µM
1,Cc1ccc(-c2nc3ccc(Cl)cc3c(=O)n2NC(=O)CNN)cc1,62%

# System: DU-145
# Assay: Growth inhibition of human DU145 cells at 10 uM after 48 hrs by SRB assay
# Format: functional
# Settings: DU-145, 48 h, read-out: GI
# Procedure, shortened: as §1
row,SMILES,inhibition of growth at 10 µM
1,Cc1ccc(-c2nc3ccc(Cl)cc3c(=O)n2NC(=O)CNN)cc1,28%

# System: not listed separately
# Assay: Growth inhibition of human HCC2998 cells at 10 uM after 48 hrs by SRB assay
# Format: functional
# Settings: HCC 2998, 48 h, read-out: GI
# Procedure, shortened: as §1
row,SMILES,inhibition of growth at 10 µM
1,Cc1ccc(-c2nc3ccc(Cl)cc3c(=O)n2NC(=O)CNN)cc1,< 10%

# System: SR
# Assay: Growth inhibition of human SR cells at 10 uM after 48 hrs by SRB assay
# Format: functional
# Settings: read-out: GI
# Procedure, shortened: as §1
row,SMILES,inhibition of growth at 10 µM
1,Cc1ccc(-c2nc3ccc(Cl)cc3c(=O)n2NC(=O)CNN)cc1,13%

# System: TK-10
# Assay: Growth inhibition of human TK10 cells at 10 uM after 48 hrs by SRB assay
# Format: functional
# Settings: TK-10, 48 h, read-out: GI
# Procedure, shortened: as §1
row,SMILES,inhibition of growth at 10 µM
1,Cc1ccc(-c2nc3ccc(Cl)cc3c(=O)n2NC(=O)CNN)cc1,61%

# System: not listed separately
# Assay: Growth inhibition of human SF539 cells at 10 uM after 48 hrs by SRB assay
# Format: functional
# Settings: SF-539, 48 h, read-out: GI
# Procedure, shortened: as §1
row,SMILES,inhibition of growth at 10 µM
1,Cc1ccc(-c2nc3ccc(Cl)cc3c(=O)n2NC(=O)CNN)cc1,54%

# System: not listed separately
# Assay: Growth inhibition of human LOXIMVI cells at 10 uM after 48 hrs by SRB assay
# Format: functional
# Settings: LOX IMVI, read-out: GI
# Procedure, shortened: as §1
row,SMILES,inhibition of growth at 10 µM
1,Cc1ccc(-c2nc3ccc(Cl)cc3c(=O)n2NC(=O)CNN)cc1,27%

# System: not listed separately
# Assay: Growth inhibition of human UACC257 cells at 10 uM after 48 hrs by SRB assay
# Format: functional
# Settings: UACC-257, 48 h, read-out: GI
# Procedure, shortened: as §1
row,SMILES,inhibition of growth at 10 µM
1,Cc1ccc(-c2nc3ccc(Cl)cc3c(=O)n2NC(=O)CNN)cc1,23%

# System: not listed separately
# Assay: Growth inhibition of human OVCAR4 cells at 10 uM after 48 hrs by SRB assay
# Format: functional
# Settings: OVCAR-4, 48 h, read-out: GI
# Procedure, shortened: as §1
row,SMILES,inhibition of growth at 10 µM
1,Cc1ccc(-c2nc3ccc(Cl)cc3c(=O)n2NC(=O)CNN)cc1,80%

# System: not listed separately
# Assay: Growth inhibition of human BT549 cells at 10 uM after 48 hrs by SRB assay
# Format: functional
# Settings: BT-549, 48 h, read-out: GI
# Procedure, shortened: (§2)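 NCI primary one-dose screen. A single concentration of 10^-5 M was added to the cell culture, followed by 48 h incubation and an SRB protein-dye endpoint read spectrophotometrically. Results are growth percentage relative to untreated control cells, reported as % growth inhibition.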
row,SMILES,inhibition of growth at 10 µM
1,Cc1ccc(-c2nc3ccc(Cl)cc3c(=O)n2NC(=O)CNN)cc1,< 10%

# System: 786-0
# Assay: Growth inhibition of human 786-0 cells at 10 uM after 48 hrs by SRB assay
# Format: functional
# Settings: 786-0, 48 h, read-out: GI
# Procedure, shortened: as §2
row,SMILES,inhibition of growth at 10 µM
1,Cc1ccc(-c2nc3ccc(Cl)cc3c(=O)n2NC(=O)CNN)cc1,22%

# System: PC-3
# Assay: Growth inhibition of human PC3 cells at 10 uM after 48 hrs by SRB assay
# Format: functional
# Settings: PC-3, 48 h, read-out: GI
# Procedure, shortened: as §1
row,SMILES,inhibition of growth at 10 µM
1,Cc1ccc(-c2nc3ccc(Cl)cc3c(=O)n2NC(=O)CNN)cc1,33%

# System: HT-29
# Assay: Growth inhibition of human HT-29 cells at 10 uM after 48 hrs by SRB assay
# Format: functional
# Settings: HT-29, 48 h, read-out: GI
# Procedure, shortened: as §1
row,SMILES,inhibition of growth at 10 µM
1,Cc1ccc(-c2nc3ccc(Cl)cc3c(=O)n2NC(=O)CNN)cc1,33%

# System: NCI-H226
# Assay: Growth inhibition of human NCI-H226 cells at 10 uM after 48 hrs by SRB assay
# Format: functional
# Settings: NCI-H226, 48 h, read-out: GI
# Procedure, shortened: as §1
row,SMILES,inhibition of growth at 10 µM
1,Cc1ccc(-c2nc3ccc(Cl)cc3c(=O)n2NC(=O)CNN)cc1,35%

# System: not listed separately
# Assay: Growth inhibition of human RXF393 cells at 10 uM after 48 hrs by SRB assay
# Format: functional
# Settings: RXF 393, 48 h, read-out: GI
# Procedure, shortened: as §1
row,SMILES,inhibition of growth at 10 µM
1,Cc1ccc(-c2nc3ccc(Cl)cc3c(=O)n2NC(=O)CNN)cc1,11%

# System: NCI-H522
# Assay: Growth inhibition of human NCI-H522 cells at 10 uM after 48 hrs by SRB assay
# Format: functional
# Settings: NCI-H522, 48 h, read-out: GI
# Procedure, shortened: as §1
row,SMILES,inhibition of growth at 10 µM
1,Cc1ccc(-c2nc3ccc(Cl)cc3c(=O)n2NC(=O)CNN)cc1,61%

# System: U-251
# Assay: Growth inhibition of human U251 cells at 10 uM after 48 hrs by SRB assay
# Format: functional
# Settings: U-251, 48 h, read-out: GI
# Procedure, shortened: as §1
row,SMILES,inhibition of growth at 10 µM
1,Cc1ccc(-c2nc3ccc(Cl)cc3c(=O)n2NC(=O)CNN)cc1,58%

# System: not listed separately
# Assay: Growth inhibition of human OVCAR8 cells at 10 uM after 48 hrs by SRB assay
# Format: functional
# Settings: OVCAR-8, 48 h, read-out: GI
# Procedure, shortened: as §1
row,SMILES,inhibition of growth at 10 µM
1,Cc1ccc(-c2nc3ccc(Cl)cc3c(=O)n2NC(=O)CNN)cc1,23%

# System: IGROV-1
# Assay: Growth inhibition of human IGROV1 cells at 10 uM after 48 hrs by SRB assay
# Format: functional
# Settings: IGROV-1, 48 h, read-out: GI
# Procedure, shortened: as §1
row,SMILES,inhibition of growth at 10 µM
1,Cc1ccc(-c2nc3ccc(Cl)cc3c(=O)n2NC(=O)CNN)cc1,41%

# — ChEMBL document CHEMBL3259728, “Design, synthesis and biological evaluation of some novel substituted quinazolines as antitumor agents” (2014)
